Assay [1] deals with T1, 3-keto-steroid reductase/17-beta-hydroxysteroid dehydrogenase 7 (Homo sapiens) (UniProt P56937).
T1 sequence (whole entry): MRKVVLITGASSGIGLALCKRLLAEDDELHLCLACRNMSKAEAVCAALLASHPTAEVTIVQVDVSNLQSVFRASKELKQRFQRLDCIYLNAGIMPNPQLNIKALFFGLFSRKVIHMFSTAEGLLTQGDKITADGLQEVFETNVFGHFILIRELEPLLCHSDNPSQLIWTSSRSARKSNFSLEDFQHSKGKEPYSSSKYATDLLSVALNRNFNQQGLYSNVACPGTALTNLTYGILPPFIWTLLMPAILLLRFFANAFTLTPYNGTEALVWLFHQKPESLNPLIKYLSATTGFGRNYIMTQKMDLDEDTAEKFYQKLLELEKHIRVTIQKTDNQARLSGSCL
The following applies: HEK293, at 0.3 µM.

Assay [2] deals with T1, 3-keto-steroid reductase/17-beta-hydroxysteroid dehydrogenase 7 (Homo sapiens). Put plainly: Inhibition of human 17beta-HSD7 expressed in HEK293 cells assessed as inhibition of reduction of [14C]dihydrotestosterone into [14C]5alpha-androstane-3beta,17beta-diol at 3 uM after 18 hrs. The class given is cell-based. In short, it runs like this: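 Intact HEK-293 cells stably overexpressing h17β-HSD7 (pCMV-neo, G-418 selected) were plated at 500 000 cells/well in MEM with 10% fetal calf serum at 37 °C. Fresh medium received 15 000 cpm (~150 nM) [4-14C]-DHT plus ethanolic inhibitor, and cells were incubated 18 h. Steroids were extracted twice with diethyl ether. Assays were done in duplicate.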

Assay [3] addresses T2, 17-beta-hydroxysteroid dehydrogenase type 1 (Homo sapiens) (UniProt P14061).
T2 sequence (whole entry): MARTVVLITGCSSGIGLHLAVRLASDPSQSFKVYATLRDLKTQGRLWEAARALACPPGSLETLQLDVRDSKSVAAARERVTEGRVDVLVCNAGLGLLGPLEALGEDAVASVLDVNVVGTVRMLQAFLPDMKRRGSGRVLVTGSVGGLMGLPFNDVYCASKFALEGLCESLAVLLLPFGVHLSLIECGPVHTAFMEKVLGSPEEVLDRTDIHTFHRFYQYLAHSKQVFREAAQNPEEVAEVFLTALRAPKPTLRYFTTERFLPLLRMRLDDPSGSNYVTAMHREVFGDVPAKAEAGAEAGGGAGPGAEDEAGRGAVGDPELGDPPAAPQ
Nature of the assay: Inhibition of human 17beta-HSD1 expressed in HEK293 cells assessed as inhibition of reduction of [14C]estrone into [14C]estradiol at 0.1 uM. The class given is cell-based. The procedure, abridged: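 Enzyme source: sonicated HEK-293 cells transfected with the h17β-HSD1 gene. Inhibitor was dissolved in ethanol and tested at final concentrations of 0.1 and 1 μM. The [14C]-E1 to [14C]-E2 assay was run as in an earlier report.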

Assay [4] concerns the target T3, 3-oxo-5-alpha-steroid 4-dehydrogenase 2 (Homo sapiens) (UniProt P31213).
T3 sequence (whole entry): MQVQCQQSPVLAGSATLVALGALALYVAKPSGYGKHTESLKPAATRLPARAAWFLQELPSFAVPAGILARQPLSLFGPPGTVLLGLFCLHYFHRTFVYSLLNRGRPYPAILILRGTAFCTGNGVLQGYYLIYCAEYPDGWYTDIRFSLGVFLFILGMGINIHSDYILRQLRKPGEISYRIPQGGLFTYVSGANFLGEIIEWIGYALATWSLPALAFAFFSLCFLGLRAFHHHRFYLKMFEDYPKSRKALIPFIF
Put plainly: Inhibition of human 5alpha reductase 2 expressed in HEK293 cells assessed as inhibition of conversion of [14C]4-androstene-3,17-dione to [14C]5R-androstane-3,17-dione at 0.3 uM after 3 hrs. The class given is cell-based. In short, it runs like this:
(§1)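 Intact HEK-293 cells transfected with pCMV-neo-h5α-reductase type 1 or type 2 were plated at 500 000 cells/well at 37 °C. They were incubated with 15 000 cpm [14C]-Δ4-dione and inhibitor (final 0.3 or 3 μM), in duplicate, for 1 h (type 1) or 3 h (type 2). Steroids were extracted and separated by TLC (toluene/EtOAc 4:1). Radioactivity gave % transformation and % inhibition.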

In assay [5] the target is T4, 3-oxo-5-alpha-steroid 4-dehydrogenase 1 (Homo sapiens) (UniProt P18405).
T4 sequence (whole entry): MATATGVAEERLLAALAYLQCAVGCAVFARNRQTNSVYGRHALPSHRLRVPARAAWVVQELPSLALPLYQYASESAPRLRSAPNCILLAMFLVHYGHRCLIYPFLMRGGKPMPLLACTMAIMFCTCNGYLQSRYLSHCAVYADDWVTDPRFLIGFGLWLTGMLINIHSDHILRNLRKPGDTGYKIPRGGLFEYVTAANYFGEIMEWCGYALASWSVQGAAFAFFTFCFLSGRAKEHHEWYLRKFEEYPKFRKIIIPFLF
Put plainly: Inhibition of human 5alpha reductase 1 expressed in HEK293 cells assessed as inhibition of conversion of [14C]4-androstene-3,17-dione to [14C]5R-androstane-3,17-dione at 0.3 uM after 1 hr. The class given is cell-based. The procedure, abridged:
as §1

The subject of a further assay is HEK293. Put plainly: Inhibition of human 17beta-HSD5 expressed in HEK293 cells assessed as inhibition of conversion of [14C]4-androstene-3,17-dione to [14C]testosterone at 0.3 uM after 20 hrs. The class given is cell-based. In short, it runs like this:
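Intact HEK-293 cells stably transfected with pCMV-neo-h17β-HSD5 were plated at 500 000 cells/well. They were incubated with 15 000 cpm [4-14C]-Δ4-dione and inhibitor in ethanol (0.3 or 3 μM) for 20 h at 37 °C, 5% CO2, in triplicate. Steroids were then extracted, separated and quantified.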

Assay [6] concerns the target T1, 3-keto-steroid reductase/17-beta-hydroxysteroid dehydrogenase 7 (Homo sapiens). The following applies: HEK293, at 3 µM.
The target of assay [7] is T5, 3-keto-steroid reductase/17-beta-hydroxysteroid dehydrogenase 7 (Homo sapiens, UniProt P56937).
T5 sequence (P56937 whole entry): T1 sequence (whole entry)
Nature of the assay: Inhibition of human 17beta-HSD7 expressed in HEK293 cells assessed as inhibition of reduction of [14C]estrone into [14C]estradiol after 7 hrs. The class given is cell-based. In short, it runs like this:
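Intact HEK-293 cells stably overexpressing h17β-HSD7 were plated at 500 000 cells/well in MEM/10% FCS at 37 °C. Fresh medium received 15 000 cpm (~150 nM, below Km) [4-14C]-estrone plus ethanolic inhibitor for 7 h. Steroids were extracted with diethyl ether. Screening used two inhibitor concentrations in duplicate or triplicate and is reported as % inhibition of E1→E2.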

Calls of active or inactive are those of the source. No cut-off for these calls is given here.

In the case of `CCCCCCCN(C=O)[C@H]1CC[C@H]2[C@@H]3CC[C@H]4N(C)C(=O)CC[C@]4(C)[C@H]3CC[C@]12C`, the results for the inhibition in assay [1] and in assay [2] were 94% and 69%, respectively.

Regarding `CC1(C)CC[C@@]2(CC[C@H]3[C@@H]4CC[C@H]5NC(=O)CC[C@]5(C)[C@H]4CC[C@@]32C)OC1=O`, the inhibition is 69% in assay [2] and 90% in the assay with HEK293. Moreover, the inhibition entry in assay [3], in assay [4] and in assay [5] was “inactive” in each case.

As for `CCCCCCCCCCN(C=O)C1CC[C@H]2[C@@H]3CC[C@H]4NC(=O)CC[C@]4(C)[C@H]3CC[C@]12C` (stereo partly drawn), the inhibition in assay [2] worked out at 69%.

As to `CCCCCCCN(C)C1CC[C@H]2[C@@H]3CC[C@H]4NC(=O)CC[C@]4(C)[C@H]3CC[C@]12C` (stereo partly drawn), in assay [2], the inhibition was found to be 69%.

With `CCCCCCCN(C(=O)c1ccc(F)cc1)[C@H]1CC[C@H]2[C@@H]3CC[C@H]4N(C)C(=O)CC[C@]4(C)[C@H]3CC[C@]12C`, the inhibition in assay [1] amounted to 84%; in assay [2], 69%.

In the case of `CC1=C(c2ccc(O)cc2)[C@H](c2ccc(OCCN3CCCCC3)cc2)Oc2cc(O)ccc21`, the inhibition in assay [1] turned out to be 3.1%; in assay [6] it was 4.2%.

As to `CC1(C)C[C@@]2(CC[C@H]3[C@@H]4CCc5cc(O)ccc5[C@H]4CC[C@@]32C)OC1=O`, the inhibition in assay [1] was 14.5%; in assay [6], 42.4%.

On to `CC(C)NC(=O)N(C1CC1)[C@H]1CC[C@H]2[C@@H]3CC[C@H]4N(C)C(=O)C=C[C@]4(C)[C@H]3CC[C@]12C`, for which the inhibition came out at 3.6% in assay [1] and 2.5% in assay [6].

For the compound `COc1cc2c(cc1S(N)(=O)=O)CC[C@@H]1[C@@H]2CC[C@]2(C)C(=O)CC[C@@H]12`, the inhibition in assay [1] worked out at 6.4%; in assay [6] it was 10.3%.

`CC1(C)CC[C@@]2(CC[C@H]3[C@@H]4CCc5cc(C#N)ccc5[C@H]4CC[C@@]32C)OC1=O`: the inhibition was determined as 23.8% in assay [1] and 34.6% in assay [6].

In the case of `COc1cc2c(cc1O)CC[C@@H]1[C@@H]2CC[C@]2(C)C(=O)CC[C@@H]12`, the inhibition turned out to be 18.4% in assay [1] and 13.4% in assay [6].

With `CN(C)C(=O)c1ccc2c(c1)CC[C@@H]1[C@@H]2CC[C@@]2(C)[C@H]1CC[C@@]21CCC(C)(C)C(=O)O1`, the inhibition in assay [1] was 15.2%; in assay [6], 36.1%.

For the compound `C[C@]12CC[C@](O)(CCc3ccccc3)C[C@@H]1CC[C@@H]1[C@@H]2CC[C@]2(C)C(=O)CC[C@@H]12`, the inhibition in assay [1] was found to be 0%; in assay [6], 17.4%.

As for `CN1C(=O)CC[C@]2(C)[C@H]3CC[C@]4(C)[C@@H](Nc5ccc([N+](=O)[O-])c(C(F)(F)F)c5)CC[C@H]4[C@@H]3CC[C@@H]12`, the inhibition in assay [1] worked out at 66.1%; in assay [6] it was 100%.

For `C[C@]12CC[C@@H]3c4ccc(O)cc4CC[C@H]3[C@@H]1CC[C@@H]2O`, the inhibition in assay [1] is 1.1%; in assay [6], 0%.

In the case of `C[C@]12CC[C@@H]3c4ccc(S(N)(=O)=O)cc4CC[C@H]3[C@@H]1CCC2=O`, the inhibition in assay [1] worked out at 4.2%; in assay [6] it was 6.1%.

Regarding `CC1(C)CC[C@@]2(CC[C@H]3[C@@H]4CCc5cc(C(=O)Oc6ccccc6)ccc5[C@H]4CC[C@@]32C)OC1=O`, the inhibition in assay [1] was determined as 14%; in assay [6], 28.6%.

On to `COC(=O)c1ccc2c(c1)CC[C@@H]1[C@@H]2CC[C@@]2(C)[C@H]1CC[C@@]21CCC(C)(C)C(=O)O1`, for which the inhibition in assay [1] was determined as 15.1%; in assay [6], 49%.

`CCS(=O)(=O)Oc1ccc2c(c1)CC[C@@H]1[C@@H]2CC[C@@]2(C)[C@H]1CC[C@@]21CCC(C)(C)C(=O)O1`: the values for the inhibition in assay [1] and in assay [6] were 21% and 60.9%, respectively.

Consider `CC1(C)CC[C@@]2(CC[C@H]3[C@@H]4CCC5CC(=O)CC[C@]5(C)[C@H]4CC[C@@]32C)OC1=O` (stereo partly drawn), for which the inhibition came out at 2.2% in assay [1] and 26.4% in assay [6].

For the compound `CC/C(=C(\c1ccccc1)c1ccc(OCCN(C)C)cc1)c1ccccc1`, the inhibition in assay [1] turned out to be 8.9%; in assay [6], 3.2%.

With `C[C@@]12C=CC[C@H]1[C@@H]1CCc3cc(O)ccc3[C@H]1CC2`, the inhibition in assay [1] came out at 7.5%; in assay [6], 5.8%.

As to `CCCCCCCN(C(=O)c1c(F)cccc1F)[C@H]1CC[C@H]2[C@@H]3CC[C@H]4N(C)C(=O)CC[C@]4(C)[C@H]3CC[C@]12C`, the inhibition in assay [1] came to 84%; in assay [2], 69%.

On to `CN(C=O)[C@H]1CC[C@H]2[C@@H]3CC[C@H]4N(C)C(=O)CC[C@]4(C)[C@H]3CC[C@]12C`, for which the inhibition came to 14.5% in assay [1] and 15.8% in assay [6].

Take `CCCCCCCN(CCCC)[C@H]1CC[C@H]2[C@@H]3CC[C@H]4N(C)C(=O)CC[C@]4(C)[C@H]3CC[C@]12C`: the inhibition in assay [1] amounted to 76%; in assay [2], 69%. In addition, the inhibition result in assay [4] was “inactive”.

As for `CCCCCCCN(C)[C@H]1CC[C@H]2[C@@H]3CC[C@H]4N(C)C(=O)CC[C@]4(C)[C@H]3CC[C@]12C`, the IC50 in assay [7] was 189 nM. Also, the inhibition in assay [2] came to 69%. Moreover, the inhibition result in assay [4] was “inactive”.

`CC1(C)CC[C@@]2(CC[C@H]3[C@@H]4CCc5cc(C(N)=S)ccc5[C@H]4CC[C@@]32C)OC1=O`: the values for the inhibition in assay [1] and in assay [6] were 18.5% and 60.9%, respectively.

`C[C@]12CC[C@@H]3c4ccc(O)cc4CC[C@H]3[C@@H]1CC[C@@]21CCC(=O)O1`: the inhibition in assay [1] amounted to 3.9%; in assay [6], 3.1%.

In the case of `C[C@]12CC[C@@H](O)C[C@@H]1CC[C@@H]1[C@@H]2CC[C@]2(C)[C@@H](O)CC[C@@H]12`, the inhibition is 1.1% in assay [1] and 8.4% in assay [6].

With `CN1C(=O)CC[C@]2(C)[C@H]3CC[C@]4(C)[C@@H](N(C=O)C5CC5)CC[C@H]4[C@@H]3CC[C@@H]12`, the inhibition in assay [1] was 17.6%; in assay [6], 41.2%.

By inhibition is commonly meant the percentage by which the read-out fell short of the control. A word on the IC50: it is the concentration that gives 50% inhibition.

The record behind these values is ChEMBL document CHEMBL1154295, “Potent and selective steroidal inhibitors of 17beta-hydroxysteroid dehydrogenase type 7, an enzyme that catalyzes the reduction of the key hormones estrone and dihydrotestosterone” (J Med Chem, 2009).
